Sampled rows, rich in hits. Any-hit rate of the full collection: about 2.7%.
Redox H2O2 prof – compounds producing H2O2 with reducing agent – biochemical, NIH compound library profiling, artefact control for MLSCN library redox annotation, primary screen | DTT-dependent redox cycling H2O2, phenol red/HRP absorbance; 100% = 100 µM peroxide control, 0% = buffer | activation, % at 10 µM | 200,000 compounds, 0.03% hits;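 active = activation of at least 50% relative to the plate's high and low controls in the primary single-dose screen; inactive = activation below 50%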;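 note: compound incubated with DTT at 0.8 mM final as the reducing agent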
FLuc inhib CS – Photinus pyralis luciferase inhibition counter-screen; P08659; ATPLite firefly luciferase biochemical luminescence, 10 min; inhibition, % at 10 µM; 200,000 compounds, 1.5% hits; AID 1006;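 active = inhibition above about 50% when tested at 10 µM, limit read from the data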
ABCG2 inh – human ABCG2 inhibition, ABCB1 as counter-screen; Q9UNQ0; IgMXP3 cells, JC-1 efflux, flow cytometry; inhibition, % at 6.6 µM; 190,000 compounds, 0.1% hits;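 active = inhibition above 80%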;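 note: 0% = DMSO and 100% = nicardipine control wells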
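material = IgMXP3 (ABCG2) plus far-red-tagged CCRF-Adr (ABCB1) cells | amount = 3 million cells/mL, equal mix of both lines | also added = JC-1 transporter substrate | dosing = one concentration, 6.6 µM final | schedule = 10 min at 25 °C | measured by = flow cytometric JC-1 green MFI at 530 nm | read-out basis = percent efflux inhibition, scaled nicardipine 100% to DMSO 0%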
Measles CPE – protection of cells from measles virus. Measles virus-infected cells, CPE protection, absorbance. protection (pct of control), % at 4 µM. 140,000 compounds, 1.5% hits; in the data active = protection mostly above about 24%, no sharp cut-off; inactive = mostly below about 26%
ABCB1 inh – inhibitors of human ABCB1 transporter, ABCG2 counter-screen; P08183; inhibition, % at 6.6 µM; CCRF-Adr cells, JC-1 efflux, flow cytometry; 190,000 compounds, 0.067% hits; in the data active = inhibition above about 40%;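 note: 0% = vehicle and 100% = reference inhibitor; higher value means more JC-1 retained so stronger ABCB1 efflux block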
FLuc act counter – firefly luciferase counter-screen for stimulation assays; P08659; ATPlite luciferase biochemical, luminescence, 10 min; 0 = ATP-free wells, 1 = DMSO control; activation factor at 10 µM; 200,000 tested, under 10 active; AID 1027;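 active = luciferase activation factor, scaled between plate controls, of at least 2 with compound at 10 µM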
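Assay system: Luciferase/luciferin detection reagent, cell-free biochemical luciferase assay / Read-out: luciferase activation / Benchmarks: No-ATP low control, compound-free enzyme-plus-ATP high control / Medium: PBS buffer for ATP / Detection: luminescence measurement of luciferase light output / Schedule: 10 min at ambient temperature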
An asterisk follows results filed as active; . = not tested or not shown.

SMILES	Redox H2O2 prof	FLuc inhib CS	ABCG2 inh	Measles CPE	ABCB1 inh	FLuc act counter
CC(=NCCCn1ccnc1)c1c(C)[nH]n(-c2ccc([N+](=O)[O-])cc2)c1=O	-2	-7	16	.	1	1.1
Fc1ccc(-c2nnc(-c3ccc(Cl)cc3Cl)o2)cc1	0	89*	2	1	0	0.1
COc1ccc(/C=N/N2CCN(c3ccccc3OC)CC2)cc1OC	1	2	6	3	0	1
CCCC(=O)Nc1ccc(C(=O)Nc2nnc(COCC)s2)cc1	4	-6	15	14	0	1.1
O=C(Cc1c2ccccc2nc2ccccc12)c1ccccc1	0	-6	13	20*	-1	1.1
FC(F)(F)c1cccc(NCc2cn3cccnc3n2)c1	1	-2	2	55*	0	1
Cc1nn(Cc2ccccc2)c(C)c1NC(=O)CSc1nc(-c2ccccc2)nc2c1cnn2-c1ccccc1	2	-6	3	6	0	1.1
COc1cc(-c2nc(-c3ccccn3)no2)cc(OC)c1OC	0	6	2	1	1	0.9
O=C1/C(=C\c2cccnc2)CCc2ccccc21	-4	63*	52	14	2	0.4
Nc1ccc(-n2nnnc2CN2CCOCC2)cc1	-1	-3	2	43*	0	1
c1ccc2nc(-c3ccc(N4CCOCC4)cc3)ccc2c1	2	88*	0	-1	0	0.1
Cc1nnc(N2C(=O)c3cccc4cccc(c34)C2=O)s1	0	-5	7	27	1	1
CCNC(=S)N/N=C/c1cc(C)ccc1C	0	-1	1	.	0	1
COC(=O)c1ccc(Sc2ccccc2NS(=O)(=O)c2ccc(C)cc2)nc1	1	-3	2	16	0	1
COc1cc(/C=N/Nc2ccccn2)cc(OC)c1O	0	78*	-1	.	-1	0.2
COc1ccc(Cl)cc1NC(=O)CN1C(=O)CC(C)S(=O)(=O)c2ccccc21 (configuration not stated)	0	-3	0	.	1	1
CN(C)/C=N/c1ncc(C(=O)OC(C)(C)C)s1	-2	6	2	.	0	0.9
COc1ccc(-c2coc3cc(O)ccc3c2=O)cc1O	0	54*	7	.	0	0.5
C=CCSC1=N/C(=C\c2cc(OCC)c(OC(C)=O)c([N+](=O)[O-])c2)C(=O)S1	0	1	-1	7	0	1
O=C(NCc1cn2ccsc2n1)c1cccc(C(F)(F)F)c1	0	-4	14	0	1	1
c1ccc2nc(-c3ccncc3)ccc2c1	4	6	1	13	0	0.9
COC(=O)c1sc2ncn(-n3c(C)ccc3C)c(=O)c2c1C	0	-3	2	6	0	1
O=C(O)c1nc(-c2ccccc2)n(-c2cccc(C(F)(F)F)c2)n1	0	0	23	.	-1	1
COc1ccccc1C(=O)Nc1ccc(N2CCCCC2)cc1	-1	71*	28	5	0	0.3
CN1CCCCC1=NCCCn1cnc2c1c(=O)n(C)c(=O)n2C	-4	-2	1	19*	0	1
COc1ccc(CN2CCNC(=O)C2CC(=O)N(C)Cc2nccn2C)cc1OC (configuration not stated)	0	-4	-1	.	0	1
CCc1cc(C=C(Cl)Cl)oc(=O)c1C	1	0	4	56*	0	1
NC(=O)c1ccccc1NC(=O)/C=C/c1c(Cl)cccc1Cl	-4	31	2	27	0	0.7
CCOC(=O)N1CCN(C(=O)CSc2ccc(-c3ccc(OC)c(OC)c3)nn2)CC1	-1	28	7	.	0	0.7

Bioassay records: PubChem BioAssay, several laboratories
